Screens from PubChem.
Rows were chosen to be rich in hits. Some 1.7% of all compounds tested hit in one or more screens of this group.
CSC inhib – blocks cancer stem cells; cancer stem cell-like cells viability, luminescence; inhibition, % at 7.5 µM; 300,000 tested, 1.1% active; AID 2717; in the data active = inhibition above about 75%; inconclusive = no clear call, values can overlap the other calls; tested in HMLE shEcad cells
Rtt109 HAT inh – C. albicans Rtt109 histone acetyltransferase inhibition; Q5AAJ8; purified Rtt109/Vps75, ThioGlo CoA-SH fluorescence, 4 h; inhibition, % at 34.9 µM; 330,000 tested, 0.16% active;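 active = inhibition of at least 50% in every replicate; inconclusive = best replicate reaches 50% inhibition but some replicates fall short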
Target sequence (Q5AAJ8 whole entry, looked up): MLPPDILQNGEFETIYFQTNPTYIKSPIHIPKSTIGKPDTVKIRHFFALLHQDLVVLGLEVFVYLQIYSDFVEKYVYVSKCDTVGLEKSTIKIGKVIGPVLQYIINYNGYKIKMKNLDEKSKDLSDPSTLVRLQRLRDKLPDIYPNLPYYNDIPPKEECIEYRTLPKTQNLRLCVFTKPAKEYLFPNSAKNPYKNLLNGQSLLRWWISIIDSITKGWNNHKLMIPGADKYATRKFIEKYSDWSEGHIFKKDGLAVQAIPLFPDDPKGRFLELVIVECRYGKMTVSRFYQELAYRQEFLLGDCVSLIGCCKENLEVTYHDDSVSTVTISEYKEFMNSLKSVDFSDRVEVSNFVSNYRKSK
FN deposition inh – fibronectin deposition inhibition; AH1F fibroblasts, Alexa488-fibronectin deposition fluorescence, overnight; inhibition, % at 12.6 µM; 350,000 tested, 0.086% active; AID 743247;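 active = mean inhibition across replicates of 30% or more, regardless of how many single replicates reach that level; inconclusive = mean under 30% yet at least half of replicates reach 30%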;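 also: positive control wells lacked labelled fibronectin entirely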
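Assay system: AH1F fibroblasts / Quantity: 10000 cells per well / Medium: DMEM plus 2% serum, read in PBS / Reagent: labelled fibronectin 24 nM / Dosing: single dose, pinned / Times: 1 h cell attachment, overnight exposure to compound and label / Signal: fluorescence, ex 485 nm, em 525 nm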
PglD inh – PglD (C. jejuni) enzyme inhibition; purified PglD enzyme, DTNB colorimetric CoA detection; inhibition, % at 12.5 µM; 360,000 tested, 0.098% active; in the data active = inhibition above about 16%, passing the limit was not always enough; inconclusive = no clear call, values can overlap the other calls
PfHsp90 yeast 2 – inhibits growth of yeast expressing Plasmodium falciparum Hsp90; S. cerevisiae expressing PfHsp90, BacTiter-Glo ATP, 48 h; yeast lacking PDR1 and PDR3 efflux regulators; inhibition, % at 9.4 µM; 310,000 tested, 0.32% active; AID 504621;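 active = every replicate shows inhibition above about 80%, whatever the replicate mean, limit read from the data; inconclusive = mean inhibition reaches the set limit but some replicate falls short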;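 also: 0% = DMSO neutral controls and 100% = 20 µM radicicol positive controls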
SKKanGAS inh – blocks kanamycin growth of S. pyogenes SKKanGAS strain | BacTiter-Glo, 6 h | inhibition, % at 7.5 µM | 300,000 tested, 1.3% active | AID 1662;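 active = mean replicate score, as percent of positive control median, at least 50; inconclusive = mean below 50 but one replicate at or above 50; inactive = mean and every replicate below 50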;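 also: strain carries kanamycin resistance gene driven by streptokinase promoter and grows in 40 µg/ml kanamycin; loss of luminescence reflects streptokinase promoter inhibition or plain growth inhibition; 0% = median of DMSO wells and 100% = positive control at its reference dose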
The depositor's hits bear a star.

Results for CCC(C)OC(=O)c1c(N)n(Cc2cccs2)c2nc3ccccc3nc12 (centres undefined) ?
CSC inhib: 8.0; Rtt109 HAT inh: -102.0; PglD inh: -2.9; PfHsp90 yeast 2: 27.0; SKKanGAS inh: 8.6

How did CCCCCCn1c(=O)c(C(=O)Nc2cnccn2)c(O)c2ccccc21 do in these assays?
CSC inhib: 40.7; Rtt109 HAT inh: 3.6; FN deposition inh: -15.8; PfHsp90 yeast 2: -13.2; SKKanGAS inh: 64.3*

How did COC(=O)[C@H]1[C@H](CO)[C@H]2Cn3c(ccc(-c4cccc(OC)c4)c3=O)[C@@H]1N2C(=O)c1ccccc1F do in these assays?
PglD inh: -0.4

What do the screens show for `COc1cccc(NP(=O)(Oc2ccccc2)Oc2ccccc2)c1`?
CSC inhib: 99.0*; Rtt109 HAT inh: 21.7; FN deposition inh: 3.4; PfHsp90 yeast 2: 0.4; SKKanGAS inh: -1.7

How did CC12CC[C@H]3[C@@H](CCC4(O)C[C@H](O)CCC34/C=N/NC(=O)c3ccccc3Cl)C1(O)CCC2C1=CC(=O)OC1 (some centres undefined) do in these assays?
CSC inhib: -4.0; Rtt109 HAT inh: -6.0; FN deposition inh: 1.1; PfHsp90 yeast 2: -10.0; SKKanGAS inh: 4.6

What do the screens show for `Nc1c(C(=O)OCc2ccccc2)c2nc3ccccc3nc2n1Cc1cccs1`?
CSC inhib: 69.8; Rtt109 HAT inh: -10.0; FN deposition inh: 10.9; PglD inh: 2.8; SKKanGAS inh: 56.3*

How did C[C@]12CC[C@H]3[C@@H](CC[C@]4(O)C[C@@H](O)CC[C@]34C=O)[C@@]1(O)CC[C@@H]2C1=CC(=O)OC1 do in these assays?
CSC inhib: 101.2*; Rtt109 HAT inh: -4.0; FN deposition inh: 3.7; PglD inh: -5.0; PfHsp90 yeast 2: 12.1

What do the screens show for `C[n+]1c(-c2ccccc2)c2cc(N)ccc2c2ccc(N)cc21`?
CSC inhib: 43.8; Rtt109 HAT inh: 45.5; FN deposition inh: 20.8; PglD inh: 1.8; PfHsp90 yeast 2: -34.6; SKKanGAS inh: 100.2*

Results for O=C(Nc1ccc(C(F)(F)F)cc1)c1cccn(Cc2ccc3c(c2)OC(F)(F)O3)c1=O ?
CSC inhib: 90.1*; Rtt109 HAT inh: 2.3; FN deposition inh: 4.5; PglD inh: -1.8; PfHsp90 yeast 2: 0.3; SKKanGAS inh: 12.7

Results for CC(=O)N1N=C(c2cccnc2)CC1c1ccccc1O (centres undefined) ?
CSC inhib: -15.2; Rtt109 HAT inh: 0.7; FN deposition inh: -12.3; PglD inh: -0.2; PfHsp90 yeast 2: -1.3; SKKanGAS inh: -2.8

How did O=C(NC1CONC1=O)OCC(Cl)(Cl)Cl (centres undefined) do in these assays?
CSC inhib: 76.9*; FN deposition inh: -11.6; PfHsp90 yeast 2: 2.7; SKKanGAS inh: 4.8

How did CN(C)C(=S)SSC(=S)N(C)C do in these assays?
CSC inhib: 4.4; Rtt109 HAT inh: 154.1*; FN deposition inh: -0.4; PglD inh: -1.3; PfHsp90 yeast 2: 108.2*; SKKanGAS inh: 26.8

Results for CCCCn1c(=O)c(C(=O)Nc2ccccn2)c(O)c2ccccc21 ?
CSC inhib: 23.4; Rtt109 HAT inh: 6.3; FN deposition inh: 1.1; PglD inh: 3.3; PfHsp90 yeast 2: -18.1; SKKanGAS inh: 52.7*

How did CC=Cc1ccc2n(c1=O)C[C@H]1[C@H](CO)[C@@H](C(=O)OC)[C@@H]2N1CC1CCCCC1 (mixture of isomers) do in these assays?
PglD inh: 2.5

How did Cn1c(NN=O)nc2ccccc21 do in these assays?
CSC inhib: 114.9*; Rtt109 HAT inh: 10.9; PfHsp90 yeast 2: -7.0; SKKanGAS inh: 56.3*

What do the screens show for `O=C(N/N=C/c1c(O)n(Cc2ccc(F)cc2)c(=S)[nH]c1=O)c1ccncc1`?
CSC inhib: 5.1; Rtt109 HAT inh: -0.8; FN deposition inh: 0.1; PglD inh: 0.5; PfHsp90 yeast 2: -6.7; SKKanGAS inh: 101.1*

How did CCC(=O)N1N=C(c2c(O)n(CCc3ccccc3)c(=O)[nH]c2=O)CC1c1ccc(OC)c(OC)c1 (centres undefined) do in these assays?
CSC inhib: 2.5; FN deposition inh: 5.5; PglD inh: 0.9; SKKanGAS inh: 100.2*

What do the screens show for `CN1CCN(Cc2nc3ccccc3n2C)CC1`?
CSC inhib: -6.0; Rtt109 HAT inh: -5.5; FN deposition inh: -3.4; PglD inh: 0.0; SKKanGAS inh: -3.9

How did Cc1ccc(-n2nc(C)c(C3C(C#N)=C(N)Oc4c3c(=O)oc3ccccc43)c2Cl)cc1 (centres undefined) do in these assays?
SKKanGAS inh: 119.3*

Results for O=C1NC(=S)NC(=O)C1=Cc1ccc(Br)s1 ?
CSC inhib: 19.2; Rtt109 HAT inh: -2.3; FN deposition inh: 5.4; PglD inh: 10.8; PfHsp90 yeast 2: 123.3*; SKKanGAS inh: -4.7

Results for CC(=O)N1N=C(c2c(O)n(C)c(=O)n(C)c2=O)CC1c1ccccc1 (centres undefined) ?
CSC inhib: 33.7; Rtt109 HAT inh: -6.8; FN deposition inh: -25.3; PfHsp90 yeast 2: 6.4; SKKanGAS inh: 51.4*

Results for CN1[C@@H]2c3cccc(=O)n3C[C@H]1[C@H](CO)[C@H]2C(=O)NCC1CC1 ?
FN deposition inh: -0.2; PglD inh: 0.8

What do the screens show for `CN(C)[C@@H]1C(=O)C(C(N)=O)=C(O)[C@@]2(O)C(=O)C3=C(O)c4c(O)cccc4[C@@](C)(O)C3[C@H](O)C12` (some centres undefined)?
CSC inhib: -11.0; Rtt109 HAT inh: 12.6; FN deposition inh: 0.2; PglD inh: 3.4; PfHsp90 yeast 2: 15.7; SKKanGAS inh: 106.4*

Results for N=C1c2ccccc2CN1CC(=O)c1ccccc1 ?
CSC inhib: 0.1; Rtt109 HAT inh: -5.4; FN deposition inh: 4.1; PfHsp90 yeast 2: -17.4; SKKanGAS inh: -1.0

How did CCCCCn1c(=O)c(C(=O)Nc2ccccn2)c(O)c2ccccc21 do in these assays?
CSC inhib: 19.6; Rtt109 HAT inh: 0.8; FN deposition inh: -4.3; PglD inh: -1.4; PfHsp90 yeast 2: -20.6; SKKanGAS inh: 0.7

Results for C/C=C/c1ccc([C@@H]2[C@H]3CN(C(=O)Cc4cccnc4)CCCCN3[C@H]2CO)cc1 ?
FN deposition inh: -3.8; PglD inh: 3.5

How did CS(=O)(=O)N1C[C@@H]2C(c3ccccc3)[C@H](C1)N2CC1CC1 (some centres undefined) do in these assays?
FN deposition inh: -14.7
